Source: ChEMBL document CHEMBL3272094 (J Med Chem, 1978)
Active and inactive are the calls of the source. The calls are words filed in the database; no cut-off is given here.

Columns and labels:
Rattus norvegicus [1] = assay: Hypertensive effect in Wistar rat assessed as mean pressor response at 10 umol/kg in presence of phentolamine; format: functional
Method in brief: (§1)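 Rats given 1 or 10 μmol/kg iv as a 0.5 mL/kg saline bolus. Mean arterial pressure recorded and the pressor response corrected for the saline injection artifact. Reserpine groups received 2.5 mg/kg ip at 48 and 24 h before. Phentolamine 10 mg/kg iv was given 1 min before dosing. Means ± SEM, n=3–6.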

Rattus norvegicus [2] = assay: Hypertensive effect in Wistar rat assessed as increase in blood pressure at 20 umol/kg administered repeatedly in presence of reserpine; format: functional
Method in brief: (§2)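 Reserpine-pretreated rat given repeated iv injections of 20 μmol/kg, then 128 μmol/kg infused over 90 s. Arterial blood pressure recorded continuously, including time to return to preinjection level.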

Cavia porcellus [3] = organism: Cavia porcellus; assay: Agonist activity at alpha-adrenergic receptor in guinea pig aortic strip assessed as induction of contraction
Method in brief: (§3)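 Spirally cut thoracic aortic strip (3 cm × 2 mm) from male guinea pig (400–900 g), in modified Krebs at 37.0 °C, gassed 95% O2/5% CO2. Initial tension 0.5 g, equilibrated ≥2 h. Isometric contraction recorded over cumulative dose-response curves, with each dose held until the response levelled (10 min). Responses expressed as % of maximum contraction to 10⁻⁴ M norepinephrine added after the last dose.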

Rattus norvegicus [4] = assay: Hypertensive effect in Wistar rat assessed as increase in blood pressure at 20 umol/kg administered repeatedly followed by infusion of 128 umol/kg for 90 secs in presence of reserpine; format: functional; method in brief: as §2
Rattus norvegicus [5] = assay: Hypertensive effect in Wistar rat assessed as increase in blood pressure at 20 umol/kg administered repeatedly after 15 mins in presence of reserpine; format: functional, organism-based; method in brief: as §2
Rattus norvegicus [6] = assay: Hypertensive effect in Wistar rat assessed as mean pressor response at 1 umol/kg; format: functional; method in brief: as §1
Rattus norvegicus [7] = assay: Hypertensive effect in Wistar rat assessed as mean arterial pressure at 10 umol/kg in presence of phentolamine; format: functional, Artery; method in brief: as §1
Rattus norvegicus [8] = assay: Hypertensive effect in Wistar rat assessed as mean arterial pressure at 1 umol/kg; format: functional, Artery; method in brief: as §1
Rattus norvegicus [9] = assay: Hypertensive effect in Wistar rat assessed as mean arterial pressure at 10 umol/kg; format: functional, Artery; method in brief: as §1
Rattus norvegicus [10] = assay: Hypertensive effect in Wistar rat assessed as mean arterial pressure at 10 umol/kg in presence of phentolamine and reserpine; format: functional, Artery; method in brief: as §1
Cavia porcellus [11] = organism: Cavia porcellus; assay: Agonist activity at alpha-adrenergic receptor in guinea pig aortic strip assessed as induction of contraction up to 3 x 10^-3 M in presence of phentolamine
Rattus norvegicus [12] = assay: Hypertensive effect in Wistar rat assessed as mean arterial pressure at 1 umol/kg in presence of reserpine; format: functional, Artery; method in brief: as §1
Rattus norvegicus [13] = assay: Hypertensive effect in Wistar rat assessed as mean pressor response at 10 umol/kg in presence of reserpine; format: functional; method in brief: as §1
Rattus norvegicus [14] = assay: Hypertensive effect in Wistar rat assessed as mean pressor response at 1 umol/kg in presence of reserpine; format: functional; method in brief: as §1
Cavia porcellus [15] = organism: Cavia porcellus; assay: Agonist activity at alpha-adrenergic receptor in guinea pig aortic strip assessed as induction of contraction relative to norepinephrine; method in brief: as §3
Rattus norvegicus [16] = assay: Hypertensive effect in Wistar rat assessed as tachyphylaxis at 20 umol/kg administered repeatedly followed by infusion of 128 umol/kg for 90 secs in presence of reserpine; format: functional, organism-based; method in brief: as §2
Rattus norvegicus [17] = assay: Hypertensive effect in Wistar rat assessed as increase in mean arterial pressure at 10 umol/kg relative to control; format: functional, Artery; method in brief: as §1
Rattus norvegicus [18] = assay: Hypertensive effect in Wistar rat assessed as mean arterial pressure at 10 umol/kg in presence of reserpine; format: functional, Artery; method in brief: as §1
Rattus norvegicus [19] = assay: Hypertensive effect in Wistar rat assessed as mean pressor response at 10 umol/kg in presence of phentolamine and reserpine; format: functional; method in brief: as §1
Rattus norvegicus [20] = assay: Hypertensive effect in Wistar rat assessed as mean pressor response at 10 umol/kg; format: functional; method in brief: as §1
Felis catus = assay: Inhibition of isoproterenol-induced tachycardia in cat at 100 ug/kg; format: functional
[21] = Octanol-water partition coefficient, log P of the compound; format: physicochemical
[22] = target: Beta-2 adrenergic receptor (Cavia porcellus) (UniProt Q8K4Z4); settings: Trachea
Chain of Beta-2 adrenergic receptor (Cavia porcellus) (Q8K4Z4 whole entry, looked up): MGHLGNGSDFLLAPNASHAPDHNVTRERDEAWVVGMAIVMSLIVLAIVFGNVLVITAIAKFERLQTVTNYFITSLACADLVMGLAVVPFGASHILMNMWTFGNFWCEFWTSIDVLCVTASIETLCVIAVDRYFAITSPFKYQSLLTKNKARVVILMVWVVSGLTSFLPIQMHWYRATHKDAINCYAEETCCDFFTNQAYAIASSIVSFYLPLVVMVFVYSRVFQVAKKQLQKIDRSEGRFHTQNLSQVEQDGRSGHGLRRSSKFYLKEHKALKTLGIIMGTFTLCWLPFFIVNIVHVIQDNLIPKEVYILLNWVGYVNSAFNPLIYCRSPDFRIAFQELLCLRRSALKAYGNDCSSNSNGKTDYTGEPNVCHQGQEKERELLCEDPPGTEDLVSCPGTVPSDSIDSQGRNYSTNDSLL

[23] = target: Beta-2 adrenergic receptor (Cavia porcellus) (UniProt Q8K4Z4); settings: Trachea; remark: listed apart in the source
Rattus norvegicus [24] = assay: Hypertensive effect in Wistar rat assessed as change in mean arterial pressure at 10 nmol/kg (reference value: 7 +/- 2 mmHg); format: functional, Artery
Method in brief: (§4)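 Intact rats; femoral or jugular vein cannulated. Doses of 1–1000 nmol/kg given as a 0.5 mL/kg iv saline bolus, each followed by a heparinized saline flush. Arterial pressure and heart rate taken from the oxygraph recording. A saline control was injected first. For the propranolol group, 1.0 mg/kg propranolol was given 5 min before 1.0 μmol/kg. Means ± SEM, n=3–4.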

Rattus norvegicus [25] = assay: Hypertensive effect in Wistar rat assessed as change in mean arterial pressure at 100 nmol/kg up to 15 mins (reference value: 7 +/- 2 mmHg); format: functional, Artery; settings: in the assay text read “up to 1 min” for “up to 15 mins”; method in brief: as §4
[26] = target: Beta-1 adrenergic receptor (Cavia porcellus) (UniProt B0FL73); assay: Ionotropic activity at beta-1 adrenergic receptor in guinea pig atria assessed as effect on atrial rate up to 3 x 10^-4 M in presence of propranolol; settings: Cardiac atrium, in the assay text read “force of atrial contraction” for “atrial rate”
Chain of Beta-1 adrenergic receptor (Cavia porcellus) (B0FL73 1-467): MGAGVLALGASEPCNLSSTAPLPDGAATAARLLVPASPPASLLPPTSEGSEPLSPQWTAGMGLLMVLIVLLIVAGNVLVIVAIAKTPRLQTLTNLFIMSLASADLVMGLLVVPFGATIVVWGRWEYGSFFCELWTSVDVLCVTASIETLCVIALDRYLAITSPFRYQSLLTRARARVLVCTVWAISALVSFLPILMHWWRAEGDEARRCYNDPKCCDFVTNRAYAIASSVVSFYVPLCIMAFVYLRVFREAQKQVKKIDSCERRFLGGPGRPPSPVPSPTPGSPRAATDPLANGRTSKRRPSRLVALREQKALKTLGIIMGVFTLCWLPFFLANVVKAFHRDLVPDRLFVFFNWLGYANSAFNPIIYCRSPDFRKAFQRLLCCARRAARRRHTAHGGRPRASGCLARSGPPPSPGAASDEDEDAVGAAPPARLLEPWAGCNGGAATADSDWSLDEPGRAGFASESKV
Method in brief: (§5)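 Cumulative dosing of guinea pig atria up to 3×10⁻⁴ M with 10⁻⁶ M propranolol in the bath, at 37.0 °C with 1 g diastolic tension.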

[27] = target: Beta-2 adrenergic receptor (Cavia porcellus) (UniProt Q8K4Z4); assay: Agonist activity at beta-2 adrenergic receptor in guinea pig trachea assessed as tracheal relaxation relative to (R,S)-isoproterenol; design: Activity: scale not given: the % may be the effect or the level left
Method in brief: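 Tracheal chain from male guinea pig (some reserpine-pretreated, 5.0 mg/kg ip 24 h before), equilibrated 30 min at 1 g tension and contracted with 3.0×10⁻⁶ M methacholine for 10 min.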

[28] = target: Beta-1 adrenergic receptor (Cavia porcellus) (UniProt B0FL73); assay: Positive chronotropic activity at beta-1 adrenergic receptor in guinea pig atria assessed as effect on force of atrial contraction up to 3 x 10^-4 M in presence of propranolol; settings: Cardiac atrium, in the assay text read “atrial rate” for “force of atrial contraction”; method in brief: as §5
Rattus norvegicus [29] = assay: Hypertensive effect in Wistar rat assessed as increase in heart rate at 1000 nmol/kg (reference value: 1 +/- 0.1 beats/min); format: functional; method in brief: as §4
Rattus norvegicus [30] = assay: Hypertensive effect in Wistar rat assessed as increase in heart rate at 1000 nmol/kg in presence of propranolol (reference value: 1 +/- 0.1 beats/min); format: functional; method in brief: as §4
[31] = target: Beta-1 adrenergic receptor (Cavia porcellus) (UniProt B0FL73); settings: Cardiac atrium
Rattus norvegicus [32] = assay: Hypertensive effect in Wistar rat assessed as change in mean arterial pressure at 1000 nmol/kg in presence of propranolol (reference value: 7 +/- 2 mmHg); format: functional, Artery; method in brief: as §4
[33] = target: Beta-1 adrenergic receptor (Cavia porcellus) (UniProt B0FL73); settings: Cardiac atrium; remark: listed apart in the source
Rattus norvegicus [34] = assay: Hypertensive effect in Wistar rat assessed as increase in heart rate at 10 nmol/kg (reference value: 1 +/- 0.1 beats/min); format: functional; method in brief: as §4
[35] = target: Beta-1 adrenergic receptor (Cavia porcellus) (UniProt B0FL73); assay: Agonist activity at beta-1 adrenergic receptor in guinea pig atria assessed as effect on atrial rate relative to (R,S)-isoproterenol; settings: Cardiac atrium
Method in brief: (§6)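 Guinea pig atria (male, 400–900 g; some given reserpine 5.0 mg/kg ip 24 h before) in oxygenated bath at 37.0 °C, diastolic tension 1 g, steady beating reached first. Cumulative doses given 1 min apart. […] Points are means of ≥4 atria.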

Rattus norvegicus [36] = assay: Hypertensive effect in Wistar rat assessed as change in mean arterial pressure at 1000 nmol/kg (reference value: 7 +/- 2 mmHg); format: functional, Artery; method in brief: as §4
Rattus norvegicus [37] = assay: Hypertensive effect in Wistar rat assessed as change in mean arterial pressure at 1 nmol/kg (reference value: 7 +/- 2 mmHg); format: functional, Artery; method in brief: as §4
[38] = target: Beta-1 adrenergic receptor (Cavia porcellus) (UniProt B0FL73); assay: Agonist activity at beta-1 adrenergic receptor in guinea pig atria assessed as effect on force of atrial contraction relative to (R,S)-isoproterenol; settings: Cardiac atrium; method in brief: as §6
Cavia porcellus [39] = organism: Cavia porcellus; assay: Ratio of relative activity for guinea pig beta-2 adrenergic receptor to relative activity for guinea pig beta-1 adrenergic receptor
[40] = target: Beta-2 adrenergic receptor (Cavia porcellus) (UniProt Q8K4Z4); assay: Agonist activity at beta-2 adrenergic receptor in guinea pig trachea assessed as tracheal relaxation in presence of propranolol
Rattus norvegicus [41] = assay: Hypertensive effect in Wistar rat assessed as increase in heart rate at 1 nmol/kg (reference value: 1 +/- 0.1 beats/min); format: functional; method in brief: as §4
Rattus norvegicus [42] = assay: Hypertensive effect in Wistar rat assessed as increase in heart rate at 100 nmol/kg up to 1 min (reference value: 1 +/- 0.1 beats/min); format: functional; settings: in the assay text read “up to 15 mins” for “up to 1 min”; method in brief: as §4
[43] = Competitive inhibition of tyrosine hydroxylase (unknown origin); design: species or system Homo sapiens

SMILES: NCC(O)c1ccc2[nH]cnc2c1 (racemic)
- Activity (Rattus norvegicus [1]): -4 mmHg
- Activity (Rattus norvegicus [2]): 150 mmHg
- ED50 (Cavia porcellus [3]): 8 µM
- Activity (Rattus norvegicus [4]): 150 mmHg
- Activity (Rattus norvegicus [5]): inactive
- Activity (Rattus norvegicus [6]): 8 mmHg
- Activity (Rattus norvegicus [7]): 46 mmHg
- Activity (Rattus norvegicus [8]): 82 mmHg
- Activity (Rattus norvegicus [9]): 98 mmHg
- Activity (Rattus norvegicus [10]): 48 mmHg
- Activity (Cavia porcellus [11]): inactive
- Activity (Rattus norvegicus [12]): 73 mmHg
- Activity (Rattus norvegicus [13]): 40 mmHg
- Activity (Rattus norvegicus [14]): 9 mmHg
- Activity (Cavia porcellus [15]): 41%
- Activity (Rattus norvegicus [16]): inactive
- Activity (Rattus norvegicus [17]): 40%
- Activity (Rattus norvegicus [18]): 70 mmHg
- Activity (Rattus norvegicus [19]): -5 mmHg
- Activity (Rattus norvegicus [20]): 39 mmHg

SMILES: CC(C)NCC(O)c1ccc2[nH]c(=O)[nH]c2c1 (configuration not stated)
- inhibition in vivo at 0.1 mg/kg (Felis catus): 35%

SMILES: Oc1ccccc1O [CATECHOL]
- logP [21]: 0.88

SMILES: CC(C)NCC(O)c1ccc(O)c(O)c1 (racemic)
- ED50 [22]: 7.8 ×10⁻⁸ M
- pD2 [22]: 7.1
- ED50 [23]: 2.1 ×10⁻⁸ M

SMILES: NC[C@H](O)c1ccc(O)c(O)c1
- ED50 (Cavia porcellus [3]): 1.1 µM

SMILES: CC(C)NCC(O)c1ccc2[nH]cnc2c1 (racemic)
- Activity (Rattus norvegicus [24]): -6 mmHg
- Activity (Rattus norvegicus [25]): -12 mmHg
- Activity [26]: inactive
- %max [27]: 58%
- Activity [27]: 4.79%
- Activity [28]: inactive
- Activity (Rattus norvegicus [29]): 59 bpm
- Activity (Rattus norvegicus [30]): 13 bpm
- ED50 [31]: 6.2 µM
- pD2 [31]: 5.21
- Activity (Rattus norvegicus [32]): 3 mmHg
- ED50 [22]: 1.6 µM
- pD2 [22]: 5.78
- ED50 [33]: 3.8 µM
- pD2 [33]: 5.42
- Activity (Rattus norvegicus [34]): 12 bpm
- %max [35]: 50%
- Activity [35]: 0.355%
- Activity (Rattus norvegicus [36]): -30 mmHg
- Activity (Rattus norvegicus [37]): 4 mmHg
- %max [38]: 33%
- Ratio (Cavia porcellus [39]): 13.5
- fold change (FC) [40]: 2
- Activity (Rattus norvegicus [41]): 1 bpm
- Activity (Rattus norvegicus [42]): 65 bpm

SMILES: N[C@@H](Cc1ccc2[nH]cnc2c1)C(=O)O
- Ki [43]: 20 µM
